Source: ChEMBL document CHEMBL4270660, “Design, synthesis, and systematic evaluation of 4-arylpiperazine- and 4-benzylpiperidine napthyl ethers as inhibitors of monoamine neurotransmitters reuptake” (Bioorg Med Chem, 2018)
Activity calls are given as the source filed them. The rule behind the calls is not given here.

How the values were obtained:
[1] = molecular target: T1, Sodium-dependent serotonin transporter (Homo sapiens, UniProt P31645); conditions: HEK293, at 1 µM
Target sequence in this assay (P31645 whole entry, looked up): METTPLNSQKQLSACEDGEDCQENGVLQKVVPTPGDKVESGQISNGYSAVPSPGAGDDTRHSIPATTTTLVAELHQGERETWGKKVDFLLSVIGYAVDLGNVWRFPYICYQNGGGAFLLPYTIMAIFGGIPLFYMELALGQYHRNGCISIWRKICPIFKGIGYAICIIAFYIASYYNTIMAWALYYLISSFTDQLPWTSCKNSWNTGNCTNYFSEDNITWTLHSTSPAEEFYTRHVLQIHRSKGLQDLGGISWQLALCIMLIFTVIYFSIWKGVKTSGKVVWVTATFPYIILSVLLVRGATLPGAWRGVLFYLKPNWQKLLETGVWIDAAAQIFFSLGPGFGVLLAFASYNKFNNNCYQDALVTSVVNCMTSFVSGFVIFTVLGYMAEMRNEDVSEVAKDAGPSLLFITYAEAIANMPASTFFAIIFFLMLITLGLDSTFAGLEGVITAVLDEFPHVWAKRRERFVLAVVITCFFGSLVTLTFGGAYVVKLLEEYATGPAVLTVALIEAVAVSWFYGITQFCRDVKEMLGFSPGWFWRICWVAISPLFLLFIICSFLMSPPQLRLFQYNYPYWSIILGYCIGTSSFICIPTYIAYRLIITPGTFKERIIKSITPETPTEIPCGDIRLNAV

[2] = molecular target: T2, Sodium-dependent dopamine transporter (Homo sapiens, UniProt Q01959); assay: Inhibition of [3H]dopamine uptake at human DAT expressed in HEK293 cells at 1 uM after 15 to 20 mins by microbeta scintillation counting method; assay type: cell-based
T2 sequence (Q01959 whole entry): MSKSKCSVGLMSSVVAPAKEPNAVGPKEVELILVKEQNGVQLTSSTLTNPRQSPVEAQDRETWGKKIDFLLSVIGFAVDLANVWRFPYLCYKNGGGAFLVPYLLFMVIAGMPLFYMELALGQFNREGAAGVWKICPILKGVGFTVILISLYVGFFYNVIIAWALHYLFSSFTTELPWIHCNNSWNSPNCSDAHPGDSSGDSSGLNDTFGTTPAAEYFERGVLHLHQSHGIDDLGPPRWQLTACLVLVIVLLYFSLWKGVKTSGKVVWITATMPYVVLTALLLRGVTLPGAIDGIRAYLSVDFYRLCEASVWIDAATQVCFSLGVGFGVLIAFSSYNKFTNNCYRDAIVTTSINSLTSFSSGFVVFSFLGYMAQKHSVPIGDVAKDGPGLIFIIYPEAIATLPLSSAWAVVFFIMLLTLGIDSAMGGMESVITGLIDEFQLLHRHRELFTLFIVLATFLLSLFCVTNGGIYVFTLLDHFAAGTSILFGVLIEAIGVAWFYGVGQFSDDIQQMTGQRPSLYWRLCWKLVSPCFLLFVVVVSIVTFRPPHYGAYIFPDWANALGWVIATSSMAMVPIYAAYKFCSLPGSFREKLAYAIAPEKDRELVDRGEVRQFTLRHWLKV
Outline: (§1)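 HEK-293 cells transfected with the human transporter (DAT or NET) were given the radiolabeled substrate, [³H]-DA for DAT or [³H]-NE for NET, at 20 nM in the assay. Uptake was measured by liquid scintillation counting. Reference inhibitors were venlafaxine HCl, bupropion and GBR12909. Single-concentration lines are percent reuptake inhibition at the stated concentration.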

[3] = molecular target: T3, Sodium-dependent noradrenaline transporter (Homo sapiens, UniProt P23975); assay: Inhibition of [3H]norepinephrine uptake at human NET expressed in HEK293 cells at 10 uM after 15 to 20 mins by microbeta scintillation counting method; assay type: cell-based
T3 sequence (P23975 whole entry): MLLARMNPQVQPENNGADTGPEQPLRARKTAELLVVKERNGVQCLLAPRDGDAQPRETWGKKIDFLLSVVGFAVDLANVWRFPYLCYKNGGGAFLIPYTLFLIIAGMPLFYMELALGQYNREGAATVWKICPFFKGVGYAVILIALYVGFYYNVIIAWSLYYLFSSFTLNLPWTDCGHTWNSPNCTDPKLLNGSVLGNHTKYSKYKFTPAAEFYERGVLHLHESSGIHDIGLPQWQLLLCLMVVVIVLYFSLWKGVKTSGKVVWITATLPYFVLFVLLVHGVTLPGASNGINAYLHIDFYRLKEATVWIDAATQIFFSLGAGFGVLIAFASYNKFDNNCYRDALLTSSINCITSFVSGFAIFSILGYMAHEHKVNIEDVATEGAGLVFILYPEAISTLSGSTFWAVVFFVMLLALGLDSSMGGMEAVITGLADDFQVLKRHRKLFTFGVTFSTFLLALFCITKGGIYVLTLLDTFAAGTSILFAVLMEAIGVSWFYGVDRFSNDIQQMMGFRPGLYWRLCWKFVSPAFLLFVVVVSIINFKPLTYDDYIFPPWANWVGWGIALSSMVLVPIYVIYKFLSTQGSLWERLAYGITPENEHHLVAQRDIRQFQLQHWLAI
Outline: as §1

[4] = molecular target: T3, Sodium-dependent noradrenaline transporter; assay: Inhibition of [3H]norepinephrine uptake at human NET expressed in HEK293 cells after 15 to 20 mins by microbeta scintillation counting method; assay type: cell-based
Outline: as §1, with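 “counting.” for “counting. Reference inhibitors were venlafaxine HCl, bupropion and GBR12909.”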

[5] = molecular target: T1, Sodium-dependent serotonin transporter; assay: Inhibition of [3H]serotonin uptake at human SERT expressed in HEK293 cells after 15 to 20 mins by microbeta scintillation counting method; assay type: cell-based
Target sequence in this assay (P31645 whole entry): as the sequence (P31645 whole entry, looked up) above

[6] = molecular target: T2, Sodium-dependent dopamine transporter; assay: Inhibition of [3H]dopamine uptake at human DAT expressed in HEK293 cells after 15 to 20 mins by microbeta scintillation counting method; assay type: cell-based
Outline: as §1

[7] = molecular target: T2, Sodium-dependent dopamine transporter; assay: Inhibition of [3H]dopamine uptake at DAT (unknown origin)
Outline: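 HEK-293 cells transfected with human dopamine transporter (hDAT). Uptake of [³H]-DA at 20 nM, measured by liquid scintillation counting. Test compounds screened as % reuptake inhibition at 1 µM and 10 µM, and IC50 values determined.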

[8] = molecular target: T1, Sodium-dependent serotonin transporter; assay: Inhibition of [3H]serotonin uptake at SERT (unknown origin)
Outline: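 Human serotonin transporter (hSERT) expressed by transfection in HEK-293 cells. [³H]-5-HT at 20 nM, with uptake radioactivity counted by liquid scintillation. Percent reuptake inhibition measured at 1 µM and 10 µM, plus IC50 determination.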
Target sequence in this assay (P31645 whole entry): as the sequence (P31645 whole entry, looked up) above

[9] = molecular target: T3, Sodium-dependent noradrenaline transporter; assay: Inhibition of [3H]norepinephrine uptake at NET (unknown origin)
Outline: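 HEK-293 cells transfected with human norepinephrine transporter (hNET). [³H]-NE at 20 nM as substrate, with uptake read by liquid scintillation counting. Reuptake inhibition recorded at 1 µM and 10 µM test compound, and IC50 derived.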

[10] = molecular target: T3, Sodium-dependent noradrenaline transporter; conditions: HEK293, 1 uM

SMILES | inhibition [1] [%] | inhibition [2] | inhibition [3] [%] | IC50 [5] [µM] | also measured
c1ccc(CC2CCN(CCOc3ccc4ccccc4c3)CC2)cc1 | 12.1 | inactive |  |  | 
Clc1cccc(N2CCN(CCCOc3ccc4ccccc4c3)CC2)c1Cl | 37.5 |  | 45 |  | 
c1ccc(N2CCN(CCOc3ccc4ccccc4c3)CC2)cc1 | 7.2 | 9% | 28 |  | 
c1ccc(CC2CCN(CCCOc3ccc4ccccc4c3)CC2)cc1 | 51 |  | 92.2 | 0.99 | IC50 [4]: 2.54 µM
Cc1cccc(C)c1N1CCN(CCCOc2ccc3ccccc3c2)CC1 | 35.1 |  | 86.5 |  | 
Fc1ccc(N2CCN(CCCOc3ccc4ccccc4c3)CC2)cc1 | 45.4 |  | 23.3 |  | 
c1cnc(N2CCN(CCCOc3ccc4ccccc4c3)CC2)nc1 | 23.8 |  | 47.3 |  | 
Fc1ccc(N2CCN(CCCCOc3ccc4ccccc4c3)CC2)cc1 | 71 |  | 74.3 | 3.15 | IC50 [4]: 3.71 µM
c1ccc(CC2CCN(CCCCOc3ccc4ccccc4c3)CC2)cc1 | 31.9 |  | 80.7 |  | 
c1ccc(N2CCN(CCCOc3ccc4ccccc4c3)CC2)cc1 | 27 |  | 79.6 |  | 
O=C(NCCCN1CCN(c2cccc(Cl)c2Cl)CC1)c1ccc2ccccc2c1 |  |  |  |  | IC50 [6]: > 10 µM
c1ccc(N2CCN(CCCOc3ccc4ccccc4c3)CC2)nc1 | 46.2 |  | 68.7 |  | 
Clc1ccc(N2CCN(CCCOc3ccc4ccccc4c3)CC2)cc1 | 28.4 |  | 25.7 |  | 
COc1ccccc1N1CCN(CCCOc2ccc3ccccc3c2)CC1 | 56.4 |  | 85.3 | 1.04 | IC50 [4]: 1.2 µM
Fc1cccc(F)c1N1CCN(CCCn2nnnc2C(c2ccccc2)c2ccccc2)CC1 |  |  |  | > 10 | 
c1cnc(N2CCN(CCOc3ccc4ccccc4c3)CC2)nc1 | 57 | inactive |  |  | 
Clc1cccc(N2CCN(CCOc3ccc4ccccc4c3)CC2)c1 | 85.3 | inactive | 83.1 | 1.86 | IC50 [4]: 5.83 µM
Cc1cccc(C)c1N1CCN(CCOc2ccc3ccccc3c2)CC1 | 24.6 | 19% | 74.9 |  | 
Clc1cccc(N2CCN(CCCCOc3ccc4ccccc4c3)CC2)c1 | 27.5 |  | 63.7 |  | 
Cc1cccc(C)c1N1CCN(CCCCOc2ccc3ccccc3c2)CC1 | 38.3 |  | 74.4 |  | 
c1ccc(N2CCN(CCCCOc3ccc4ccccc4c3)CC2)nc1 | 45.3 |  | 59 |  | 
c1ccc(C2CCN(CCCn3nnnc3C(c3ccccc3)c3ccccc3)CC2)cc1 |  |  |  |  | IC50 [7]: 0.09 µM; IC50 [8]: > 10 µM; IC50 [9]: 0.51 µM

SMILES | inhibition [1] [%] | inhibition [2] | inhibition [3] [%] | IC50 [5] [µM] | also measured
COc1ccccc1N1CCN(CCOc2ccc3ccccc3c2)CC1 | 48.7 | 19% | 21 |  | 
Clc1ccc(N2CCN(CCCCOc3ccc4ccccc4c3)CC2)c(Cl)c1 | 51 |  | 67.7 | 4.32 | IC50 [4]: 9.74 µM
FC(F)(F)c1ccc(N2CCN(CCOc3ccc4ccccc4c3)CC2)cc1 | 8.2 | 31.3% | 23.1 |  | 
Brc1ccc(N2CCN(CCCCOc3ccc4ccccc4c3)CC2)cc1 | 66.3 |  | 66.3 | 10.7 | IC50 [4]: 25.9 µM
c1cnc(N2CCN(CCCCOc3ccc4ccccc4c3)CC2)nc1 | 32 |  | 31 |  | 
c1ccc(N2CCN(CCCCOc3ccc4ccccc4c3)CC2)cc1 | 41.2 |  | 86.4 |  | 
Clc1ccc(N2CCN(CCCCOc3ccc4ccccc4c3)CC2)cc1 | 49 |  | 69.3 |  | 
FC(F)(F)c1ccc(N2CCN(CCCCOc3ccc4ccccc4c3)CC2)cc1 | 59.2 |  | 68.3 | 0.68 | IC50 [4]: 20.5 µM
Clc1cccc(N2CCN(CCOc3ccc4ccccc4c3)CC2)c1Cl | 26.7 | inactive | 20 |  | 
c1ccc(N2CCN(CCOc3ccc4ccccc4c3)CC2)nc1 | 54 | inactive | 66 | 1.08 | IC50 [4]: 23.8 µM
Clc1cccc(N2CCN(CCCCOc3ccc4ccccc4c3)CC2)c1Cl | 36.8 |  | 60.7 |  | 
Clc1ccc(N2CCN(CCOc3ccc4ccccc4c3)CC2)c(Cl)c1 | 61.4 | 48.5% | 47.3 |  | 
COc1ccccc1N1CCN(CCCCOc2ccc3ccccc3c2)CC1 | 51.3 |  | 68 | 5.16 | IC50 [4]: 29.7 µM
CC(NC(C)(C)C)C(=O)c1cccc(Cl)c1 (stereo unspecified) |  | 78.3% | 61.5 |  | 
Brc1ccc(N2CCN(CCOc3ccc4ccccc4c3)CC2)cc1 | 9 | 19% | 52.8 |  | 
Clc1ccc(N2CCN(CCOc3ccc4ccccc4c3)CC2)cc1 | 20.1 | 2% | 28 |  | 
Fc1ccc(C(OCCN2CCN(c3ccccn3)CC2)c2ccc(F)cc2)cc1 |  |  |  | 0.57 | 
O=C(NCCCN1CCC(Cc2ccccc2)CC1)c1ccc2ccccc2c1 |  |  |  |  | IC50 [7]: > 10 µM; IC50 [8]: 0.1 µM
Fc1ccc(N2CCN(CCOc3ccc4ccccc4c3)CC2)cc1 | 60.5 | 35.6% | 80.8 | 2.8 | IC50 [4]: 5.13 µM
COc1ccc(C(CN(C)C)C2(O)CCCCC2)cc1 (stereo unspecified) |  |  |  |  | inhibition [10]: 52.6%
Brc1ccc(N2CCN(CCCOc3ccc4ccccc4c3)CC2)cc1 | 54.9 |  | 80 | 0.83 | IC50 [4]: 2.85 µM
